In publication PMC2908238 (Journal of neurochemistry, 2010):

Assays:
[1] = Electron microscopy, morphology of assemblies; type: physicochemical; conditions: EM, 10 µM peptide, pH 7.4, 25°C, agitation 200 rpm; for Morphology after 72 h of incubation: 72 h (Aβ40 analogues)
Procedure, shortened: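 Peptide from HFIP films, dissolved in 60 mM NaOH, diluted with water, sonicated 1 min, adjusted to 10 µM in 20 mM sodium phosphate pH 7.4; incubated 25°C with 200 rpm orbital shaking. Aliquots adsorbed 20 min on glow-discharged carbon-coated Formvar grids, wicked, fixed 2.5% glutaraldehyde 4 min, stained 1% uranyl acetate 3 min, air-dried; transmission EM.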

[2] = Dynamic light scattering; type: physicochemical; conditions: 10 µM peptide, pH 7.4, filtered 20 nm, quiescent incubation
Procedure, shortened: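 HFIP-treated peptide films dissolved in 60 mM NaOH, diluted with water, sonicated 1 min, then brought to 10 µM in 20 mM sodium phosphate, pH 7.4. Passed through 20-nm filter before first reading; kept at room temperature, no agitation, up to 14 days. 633-nm He-Ne laser, 90° scattering, multitau correlator; size distribution from regularization deconvolution. Representative of two independent experiments.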

[3] = 5 µM, 37°C, without agitation, ref Ciccotosto et al. 2004; cited from earlier work

Substance | Morphology after 72 h of incubation [1] | DLS intensity spikes (fibril formation) after 7 days ([2]; 7 days) | Hydrodynamic radius (RH) of particles after 7 days ([2]; DLS, 7 days) | Hydrodynamic radius (RH) of particles after 14 days ([2]; DLS, 14 days) | Morphology after 24 h of incubation ([1]; 24 h (Aβ42 analogues)) | Morphology initially and after 72 h of incubation [3]
Aβ40: wild-type amyloid β-protein, 40-residue alloform, synthesized by Fmoc chemistry | did not change | – | – | – | – | –
Aβ42: wild-type amyloid β-protein, 42-residue alloform, synthesized by Fmoc chemistry | – | no intensity spikes | the same distribution | 100–200 nm | abundant fibrils | non-fibrillar morphology
[Val^35]Aβ40: Aβ40 analogue with Met^35 substituted by Val | mixture of oligomers and fibrils | – | – | – | – | –
